For data set [1], the system named is CHO. The data set is described as follows: Modulation of gamma-secretase in CHO cells overexpressing APP V717 mutant assessed as effect on amyloid beta40 level after 17 hrs by ELISA. The data set is classed as cell-based. As to conditions: Cricetulus griseus. The method in brief:
(§1)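 CHO cells overexpressing APP V717F; Aβ42, Aβ40 and Aβ38 quantified together in each well by multiplex Aβ ELISA. EC50 is the mean of at least two determinations.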
In general terms: In an ELISA, binding on a coated surface is turned into a signal by an enzyme label.

Data set [2] is described as follows: Plasma concentration in CF1 mouse at 30 mg/kg, po after 4 hrs. The arrangement: dose 30 mg/kg, route oral. The format is ADME, organism-based. The method in brief: (§2)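 Wild-type (CF-1) mice given compound orally as a solution in ethanol:propylene glycol:10% solutol (1:1:8). Animals sacrificed 4 h post-dose; brain and plasma collected for drug exposure and Aβ levels.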

Data set [3] relates to Mus musculus. The data set is described as follows: Antialzheimer activity in CF1 mouse assessed as reduction in amyloid beta42 level in brain at 30 mg/kg, po after 4 hrs by ELISA. The format is functional. Set-up: scale not given: the % may be the effect or the level left. In short, it runs like this: (§3)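 Wild-type CF-1 mice received a single oral dose as a solution in ethanol:propylene glycol:10% solutol (1:1:8). Animals were sacrificed 4 h after dosing. Brain and plasma were collected for drug concentration and Aβ levels. Aβ change was expressed relative to vehicle-treated controls.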

Data set [4] in a line: Drug uptake in CF1 mouse brain at 30 mg/kg, po after 4 hrs. The data set is classed as ADME, organism-based. Set-up: dose 30 mg/kg, route oral. The settings on record: read-out: Drug uptake. In short, it runs like this:
as §3

Data set [5] is described as follows: Modulation of gamma-secretase in CHO cells overexpressing APP V717 mutant assessed as reduction in amyloid beta42 level after 17 hrs by ELISA. The data set is classed as cell-based. The settings on record: Cricetulus griseus. The method in brief: as §1
The test system of data set [6] is Rattus norvegicus. Put plainly: Antialzheimer activity in F344 rat assessed as reduction in amyloid beta42 level in brain at 30 mg/kg, po after 4 hrs by ELISA. Set-up: dose 30 mg/kg. The format is functional, organism-based.
The test system of data set [7] is CHO. Put plainly: (§4) Modulation of gamma-secretase in CHO cells overexpressing APP V717 mutant assessed as increase in amyloid beta38 level after 17 hrs by ELISA. The data set is classed as cell-based. The settings on record: Cricetulus griseus. In short, it runs like this: as §1
The nature of data set [8]: Ratio of tarenflurbil EC50 to compound EC50 for gamma-secretase.
Data set [9] is described as follows: Modulation of gamma-secretase.
The subject of data set [10] is Plasma. The data set is described as follows: Plasma concentration in CF1 mouse at 10 mg/kg, po. The settings on record: in vivo. The format is ADME, organism-based. The arrangement: dose 10 mg/kg, route oral. In short, it runs like this: as §2
Data set [11] deals with Mus musculus. The data set is described as follows: Antialzheimer activity in CF1 mouse assessed as reduction in amyloid beta 42 level in brain at 10 mg/kg, po. The format is functional. Set-up: scale not given: the % may be the effect or the level left. The method in brief: as §3
Data set [12] addresses Voltage-gated inwardly rectifying potassium channel KCNH2 (Homo sapiens, UniProt Q12809). Put plainly: Inhibition of human ERG by patch clamp assay. In short, it runs like this: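 hERG was tested in an automated FastPatch patch-clamp assay, giving an EC50 readout.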
Data set [13] deals with Brain. Put plainly: Drug uptake in CF1 mouse brain at 10 mg/kg, po. The arrangement: dose 10 mg/kg, route oral. The settings on record: in vivo, read-out: Drug uptake. The data set is classed as ADME, organism-based. In short, it runs like this: as §3
Data set [14] can be described thus: as §4. The data set is classed as cell-based. As to conditions: Cricetulus griseus. In short, it runs like this:
as §1

The source made the active and inactive calls. The calls are words filed in the database; no cut-off is given here.

Sequence of Voltage-gated inwardly rectifying potassium channel KCNH2 (Q12809 whole entry): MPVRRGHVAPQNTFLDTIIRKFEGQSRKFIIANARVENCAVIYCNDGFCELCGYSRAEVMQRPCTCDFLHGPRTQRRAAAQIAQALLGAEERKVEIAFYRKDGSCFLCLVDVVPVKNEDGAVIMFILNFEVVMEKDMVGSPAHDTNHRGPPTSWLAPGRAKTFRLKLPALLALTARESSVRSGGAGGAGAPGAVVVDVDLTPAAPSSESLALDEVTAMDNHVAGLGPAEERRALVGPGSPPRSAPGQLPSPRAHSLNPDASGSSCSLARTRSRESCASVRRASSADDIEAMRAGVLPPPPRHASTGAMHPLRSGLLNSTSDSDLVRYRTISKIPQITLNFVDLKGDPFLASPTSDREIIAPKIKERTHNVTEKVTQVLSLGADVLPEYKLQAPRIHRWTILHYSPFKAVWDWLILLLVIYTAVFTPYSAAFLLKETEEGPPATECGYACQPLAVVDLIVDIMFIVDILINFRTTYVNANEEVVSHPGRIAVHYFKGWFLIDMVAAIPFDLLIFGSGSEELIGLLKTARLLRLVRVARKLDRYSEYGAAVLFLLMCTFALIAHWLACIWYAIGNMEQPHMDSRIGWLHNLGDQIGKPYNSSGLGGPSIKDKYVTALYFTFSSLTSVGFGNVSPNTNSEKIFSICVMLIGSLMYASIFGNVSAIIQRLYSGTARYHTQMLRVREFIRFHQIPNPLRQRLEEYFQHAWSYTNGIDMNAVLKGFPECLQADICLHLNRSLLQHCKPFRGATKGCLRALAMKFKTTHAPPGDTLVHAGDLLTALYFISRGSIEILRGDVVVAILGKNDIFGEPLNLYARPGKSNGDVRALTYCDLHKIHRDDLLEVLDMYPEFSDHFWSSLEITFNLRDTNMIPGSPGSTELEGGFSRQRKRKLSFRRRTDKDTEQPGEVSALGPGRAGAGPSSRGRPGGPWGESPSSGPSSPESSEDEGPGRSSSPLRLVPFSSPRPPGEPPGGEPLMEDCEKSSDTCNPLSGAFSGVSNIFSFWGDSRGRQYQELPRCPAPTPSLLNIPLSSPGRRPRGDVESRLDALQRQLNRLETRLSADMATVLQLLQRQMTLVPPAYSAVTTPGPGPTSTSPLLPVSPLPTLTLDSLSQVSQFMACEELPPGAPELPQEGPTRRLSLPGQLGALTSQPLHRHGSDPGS

Usually EC50 stands for the concentration that produces a half-maximal response. Regarding `CC1CCN(C(c2ccc(F)cc2)c2ccc(C(C)(C)C(=O)O)cc2-c2ccc(C(F)(F)F)cc2)CC1` (stereo unspecified), the result in data set [1] and in [6] was inactive. The concentration at 4 h was determined as 22.8 µM in [2] and 16.1 µM in data set [4]. For the same molecule, the Activity in [3] came out at 30%. The EC50 in [5] is 450 nM. Moreover, the result in data set [7] was Active.
For `O=C(O)C1(c2ccc(-c3ccc(Cl)c(Cl)c3)c(F)c2)CC1`, in data set [8], the Ratio EC50 stood at 7. This molecule yielded an EC50 in data set [9] of 40000 nM.
Turning to `CC1CCN([C@@H](c2ccc(F)cc2)c2ccc([C@H](C)C(=O)O)cc2-c2ccc(C(F)(F)F)cc2)CC1`, the concentration in [10] turned out to be 7.4 µM; in [13], 6.6 µM. Besides, the outcome in data set [1] was inactive. Moreover, the Activity in data set [11] was 38%. Moreover, the values for the EC50 in [12], in [5] and in data set [14] were 4600 nM, 150 nM and 110 nM, respectively.

(Values after ChEMBL document CHEMBL2146445, “Discovery of BIIB042, a Potent, Selective, and Orally Bioavailable γ-Secretase Modulator” (ACS Med Chem Lett, 2011).)
